Source: ChEMBL document CHEMBL1641431, “Triazoloquinazolinediones as novel high affinity ligands for the benzodiazepine site of GABA(A) receptors” (Bioorg Med Chem, 2011)
pKi: −log10 of the molar value. Values belong to the molecule of their own block, whether it stands above or below them.

Columns and labels:
Homo sapiens [1] = organism: Homo sapiens; assay: Selectivity ratio of Ki for human recombinant alpha5beta3gamma2 GABA(A) receptor to Ki for human recombinant alpha1beta3gamma2 GABA(A) receptor
Summary of the method: (§1)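 Ratio of the Ki at the named subtype to the Ki at α1β3γ2. Both Ki values come from [3H]flumazenil (1 nM) displacement on membranes of HEK cells with human receptors, run 40 min at 0–4 °C with GF/C filtration. Ki = IC50/(1+L/KD).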

[2] = molecular target: T1, GABA-A receptor; alpha-3/beta-3/gamma-2 (Homo sapiens, UniProt P18507+P28472+P34903); assay: Displacement of [3H]flumazenil human recombinant alpha3beta3gamma2 GABA(A) receptor expressed in HEK293 cells after 30 mins by glass fiber filtration assay; assay type: cell-based; settings: in the assay text read “after 40 mins” for “after 30 mins”
T1 sequence (P18507 whole entry): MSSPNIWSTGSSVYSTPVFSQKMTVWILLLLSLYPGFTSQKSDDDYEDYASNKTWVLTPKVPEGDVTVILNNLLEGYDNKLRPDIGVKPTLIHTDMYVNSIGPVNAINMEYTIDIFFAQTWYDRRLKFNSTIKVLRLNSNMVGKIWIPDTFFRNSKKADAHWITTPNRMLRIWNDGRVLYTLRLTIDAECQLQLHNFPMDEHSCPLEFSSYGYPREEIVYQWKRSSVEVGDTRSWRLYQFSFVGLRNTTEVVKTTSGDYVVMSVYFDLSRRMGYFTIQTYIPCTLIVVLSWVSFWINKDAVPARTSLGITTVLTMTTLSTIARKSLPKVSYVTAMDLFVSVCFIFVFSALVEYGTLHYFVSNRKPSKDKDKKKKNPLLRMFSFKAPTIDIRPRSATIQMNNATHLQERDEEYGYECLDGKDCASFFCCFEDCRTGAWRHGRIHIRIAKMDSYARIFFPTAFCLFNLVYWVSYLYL
T1 sequence (P28472 whole entry): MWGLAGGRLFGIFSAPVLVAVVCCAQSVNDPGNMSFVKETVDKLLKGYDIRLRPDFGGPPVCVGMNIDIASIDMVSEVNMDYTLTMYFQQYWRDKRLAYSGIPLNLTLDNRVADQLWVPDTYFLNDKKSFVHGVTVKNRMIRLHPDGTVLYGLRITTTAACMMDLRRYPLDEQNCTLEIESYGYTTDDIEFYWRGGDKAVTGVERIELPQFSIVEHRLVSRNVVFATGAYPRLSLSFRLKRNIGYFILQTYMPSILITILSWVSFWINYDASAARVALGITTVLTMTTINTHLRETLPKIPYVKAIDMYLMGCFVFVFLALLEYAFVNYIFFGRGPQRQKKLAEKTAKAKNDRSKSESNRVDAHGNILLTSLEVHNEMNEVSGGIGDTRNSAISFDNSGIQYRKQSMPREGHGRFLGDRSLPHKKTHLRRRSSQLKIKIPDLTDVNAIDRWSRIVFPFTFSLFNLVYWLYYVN
T1 sequence (P34903 whole entry): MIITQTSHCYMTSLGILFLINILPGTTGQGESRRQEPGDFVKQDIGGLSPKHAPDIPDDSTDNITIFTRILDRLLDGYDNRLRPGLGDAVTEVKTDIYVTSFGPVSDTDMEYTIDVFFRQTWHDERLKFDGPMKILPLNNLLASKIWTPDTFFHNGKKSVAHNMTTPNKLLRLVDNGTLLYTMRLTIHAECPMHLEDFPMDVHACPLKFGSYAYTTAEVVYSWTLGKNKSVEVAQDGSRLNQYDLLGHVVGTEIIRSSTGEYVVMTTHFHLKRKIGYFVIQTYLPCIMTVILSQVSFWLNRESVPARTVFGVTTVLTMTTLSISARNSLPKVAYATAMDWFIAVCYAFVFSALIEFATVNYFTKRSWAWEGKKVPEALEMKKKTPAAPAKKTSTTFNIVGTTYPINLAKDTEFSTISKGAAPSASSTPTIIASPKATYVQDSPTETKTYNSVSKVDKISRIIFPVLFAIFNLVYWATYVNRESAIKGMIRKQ
Summary of the method: (§2)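 HEK cell membranes carrying human receptors in 50 mM Tris–citrate pH 7.1 with 1 nM final [3H]flumazenil, incubated 40 min on ice (0–4 °C). Filtered on GF/C and washed with ice-cold buffer. Clonazepam 1 µM final defined nonspecific binding. IC50 from 4–6 test concentrations, converted by Ki = IC50/(1+L/KD). Mean ± SD of three determinations.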

[3] = molecular target: T2, GABA-A receptor; alpha-2/beta-3/gamma-2 (Homo sapiens, UniProt P18507+P28472+P47869); assay: Displacement of [3H]flumazenil human recombinant alpha2beta3gamma2 GABA(A) receptor expressed in HEK293 cells after 30 mins by glass fiber filtration assay; assay type: cell-based; settings: in the assay text read “after 40 mins” for “after 30 mins”; summary of the method: as §2
T2 sequence (P18507 whole entry): T1 sequence (P18507 whole entry)
T2 sequence (P28472 whole entry): T1 sequence (P28472 whole entry)
T2 sequence (P47869 whole entry): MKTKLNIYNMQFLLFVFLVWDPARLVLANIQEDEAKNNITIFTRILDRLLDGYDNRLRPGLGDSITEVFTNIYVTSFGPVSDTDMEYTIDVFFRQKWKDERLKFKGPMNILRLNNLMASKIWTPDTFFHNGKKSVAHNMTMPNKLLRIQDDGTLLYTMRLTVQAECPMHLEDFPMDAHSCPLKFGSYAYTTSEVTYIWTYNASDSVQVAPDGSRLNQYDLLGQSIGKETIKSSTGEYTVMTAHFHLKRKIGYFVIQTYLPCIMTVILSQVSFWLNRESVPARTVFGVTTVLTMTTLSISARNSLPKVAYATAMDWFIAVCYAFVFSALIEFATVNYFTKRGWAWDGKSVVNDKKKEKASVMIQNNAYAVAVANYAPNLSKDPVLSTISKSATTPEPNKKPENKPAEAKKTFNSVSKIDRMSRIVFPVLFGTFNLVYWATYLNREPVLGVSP

[4] = molecular target: T3, GABA-A receptor; alpha-1/beta-3/gamma-2 (Homo sapiens, UniProt P14867+P18507+P28472); assay: Displacement of [3H]flumazenil human recombinant alpha1beta3gamma2 GABA(A) receptor expressed in HEK293 cells after 30 mins by glass fiber filtration assay; assay type: cell-based; settings: in the assay text read “after 40 mins” for “after 30 mins”; summary of the method: as §2
T3 sequence (P14867 whole entry): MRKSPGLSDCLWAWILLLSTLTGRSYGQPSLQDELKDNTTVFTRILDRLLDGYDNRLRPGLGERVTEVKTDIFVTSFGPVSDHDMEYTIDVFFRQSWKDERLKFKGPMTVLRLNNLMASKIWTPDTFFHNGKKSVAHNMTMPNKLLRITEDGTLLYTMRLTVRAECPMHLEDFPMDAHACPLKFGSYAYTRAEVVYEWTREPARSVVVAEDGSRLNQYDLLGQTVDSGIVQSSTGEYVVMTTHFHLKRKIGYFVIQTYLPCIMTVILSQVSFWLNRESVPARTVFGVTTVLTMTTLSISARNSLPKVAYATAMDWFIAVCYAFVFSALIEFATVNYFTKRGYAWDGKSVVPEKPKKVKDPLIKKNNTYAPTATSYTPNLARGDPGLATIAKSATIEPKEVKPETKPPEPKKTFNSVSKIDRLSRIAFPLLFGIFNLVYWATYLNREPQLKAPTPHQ
T3 sequence (P18507 whole entry): T1 sequence (P18507 whole entry)
T3 sequence (P28472 whole entry): T1 sequence (P28472 whole entry)

[5] = Displacement of [3H]flumazenil form benzodiazepine-binding site of GABA(A) receptor in rat cortical membrane after 30 mins by glass fiber filtration assay; assay type: cell membranes; settings: in the assay text read “after 40 mins” for “after 30 mins”
Summary of the method: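 Rat cortex homogenized in 30 mM Tris–HCl pH 7.4, washed by 27,000g spins, held at 37 °C for 30 min, stored at −20 °C. Membranes (1 mg original tissue/0.55 mL) in 50 mM Tris–citrate pH 7.1 with 1 nM final [3H]flumazenil, 40 min at 0–4 °C. GF/C filtration. Nonspecific binding with 1 µM clonazepam. IC50 from 4–6 concentrations; Ki = IC50/(1+L/KD).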

[6] = molecular target: T4, GABA-A receptor; alpha-5/beta-3/gamma-2 (Homo sapiens, UniProt P18507+P28472+P31644); assay: Displacement of [3H]flumazenil human recombinant alpha5beta3gamma2 GABA(A) receptor expressed in HEK293 cells after 30 mins by glass fiber filtration assay; assay type: cell-based; settings: in the assay text read “after 40 mins” for “after 30 mins”; summary of the method: as §2
T4 sequence (P18507 whole entry): T1 sequence (P18507 whole entry)
T4 sequence (P28472 whole entry): T1 sequence (P28472 whole entry)
T4 sequence (P31644 whole entry): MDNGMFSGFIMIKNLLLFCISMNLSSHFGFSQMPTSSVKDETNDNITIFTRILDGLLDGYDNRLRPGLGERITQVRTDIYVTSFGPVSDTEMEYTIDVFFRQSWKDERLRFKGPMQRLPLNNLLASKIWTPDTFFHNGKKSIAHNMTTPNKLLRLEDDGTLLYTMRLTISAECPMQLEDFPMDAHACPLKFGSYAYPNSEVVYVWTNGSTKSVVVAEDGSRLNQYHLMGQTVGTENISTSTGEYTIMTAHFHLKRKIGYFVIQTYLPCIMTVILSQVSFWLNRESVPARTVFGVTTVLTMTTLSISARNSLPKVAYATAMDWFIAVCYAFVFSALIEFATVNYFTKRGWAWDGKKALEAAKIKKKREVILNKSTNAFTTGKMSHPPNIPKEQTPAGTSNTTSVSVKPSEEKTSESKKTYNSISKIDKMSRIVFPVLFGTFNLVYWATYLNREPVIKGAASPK

Homo sapiens [7] = organism: Homo sapiens; assay: Selectivity ratio of Ki for human recombinant alpha3beta3gamma2 GABA(A) receptor to Ki for human recombinant alpha1beta3gamma2 GABA(A) receptor; summary of the method: as §1
Homo sapiens [8] = organism: Homo sapiens; assay: Selectivity ratio of Ki for human recombinant alpha2beta3gamma2 GABA(A) receptor to Ki for human recombinant alpha1beta3gamma2 GABA(A) receptor; summary of the method: as §1

SMILES: Cc1ccc(-n2nc3c4cc(Cc5cccc(F)c5)ccc4[nH]c(=O)n3c2=O)cc1
pKi [5]: 8.68

SMILES: Cc1ccc(-n2nc3c4cc(CCc5ccc(Oc6ccccc6)cc5)ccc4[nH]c(=O)n3c2=O)cc1
pKi [5]: 6.91

SMILES: Cc1ccc(-n2nc3c4cc(CCc5ccccc5)ccc4[nH]c(=O)n3c2=O)cc1
pKi [2]: 8.01
pKi [3]: 7.19
pKi [4]: 8.44
pKi [5]: 8.40
pKi [6]: 7.18
Ratio Ki (Homo sapiens [8]): 18

SMILES: Cc1ccc(-n2nc3c4cc(CCc5ccc(-c6ccccc6)cc5)ccc4[nH]c(=O)n3c2=O)cc1
pKi [5]: 5.80

SMILES: Cc1ccc(-n2nc3c4cc(C#Cc5ccccc5)ccc4[nH]c(=O)n3c2=O)cc1
pKi [5]: 7.40

SMILES: Cc1ccc(-n2nc3c4cc(CCC(=O)O)ccc4[nH]c(=O)n3c2=O)cc1
pKi [5]: 8.85

SMILES: Cc1ccc(-n2nc3c4cc(CCc5cccc(O)c5)ccc4[nH]c(=O)n3c2=O)cc1
pKi [5]: 7.91

These reach a higher pKi [5]. Values come first.

pKi [5]: 9.00
SMILES: Cc1ccc(-n2nc3c4cc(Cc5ccccc5)ccc4[nH]c(=O)n3c2=O)cc1

Ratio Ki (Homo sapiens [1]): 26
pKi [2]: 9.15
pKi [3]: 8.77
pKi [4]: 9.85
pKi [5]: 9.03
pKi [6]: 8.44
Ratio Ki (Homo sapiens [7]): 5
SMILES: Cc1ccc(-n2nc3c4cc(CCc5ccsc5)ccc4[nH]c(=O)n3c2=O)cc1

pKi [2]: 8.89
pKi [3]: 9.00
pKi [4]: 9.37
pKi [5]: 9.21
Ratio Ki (Homo sapiens [8]): 2
SMILES: Cc1ccc2[nH]c(=O)n3c(=O)n(-c4ccccc4)nc3c2c1

pKi [5]: 9.22
SMILES: O=c1[nH]c2ccc(Br)cc2c2nn(-c3ccc(Cl)cc3)c(=O)n12

pKi [5]: 9.28
SMILES: Cc1ccc(-n2nc3c4cc(CCc5ccccn5)ccc4[nH]c(=O)n3c2=O)cc1

pKi [5]: 9.33
SMILES: Cc1ccc(-n2nc3c4cc(Br)ccc4[nH]c(=O)n3c2=O)cc1

pKi [5]: 9.62
SMILES: O=c1[nH]c2ccc(Br)cc2c2nn(-c3ccccc3)c(=O)n12

pKi [5]: 9.64
SMILES: Cc1ccc(-n2nc3c4cc(Cc5ccsc5)ccc4[nH]c(=O)n3c2=O)cc1

Ratio Ki (Homo sapiens [1]): 13
pKi [2]: 8.64
pKi [3]: 8.36
pKi [4]: 9.17
pKi [5]: 9.70
pKi [6]: 8.04
Ratio Ki (Homo sapiens [7]): 3
SMILES: Cc1ccc(-n2nc3c4cc(CCc5cccnc5)ccc4[nH]c(=O)n3c2=O)cc1

pKi [5]: 9.70
SMILES: O=c1[nH]c2ccc(Br)cc2c2nn(-c3ccccc3F)c(=O)n12

pKi [5]: 9.77
SMILES: Cc1ccc(-n2nc3c4cc(CCc5ccncc5)ccc4[nH]c(=O)n3c2=O)cc1
